Hits are enriched below; roughly 3.5% of the tested compounds scored in any of these assays.
RGS4 pot: RGS4 potentiation or activation | B-score at 10 µM | HEK293 M3R/inducible RGS4, carbachol calcium flux Fluo4; hits give low values | 0.92% of 310,000 active;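 active = B-score of the integrated calcium signal more than 4 SD below the library mean, with starting fluorescence not abnormally high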;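 also: negative B-score means reduced calcium response which marks RGS4 activation or potentiation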
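Reagent: ECmax carbachol challenge; Test system: M3R-expressing HEK293 line, RGS4 induced by doxycycline; Schedule: overnight RGS4 induction, 30 min dye load 37 °C, 20 min compound RT; Detection: calcium dye Fluo4 fluorescence; Read-out: Agonist-evoked peak-minus-minimum fluorescence over baseline, integrated ratio, B score.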
MrgX1 allo act: human MrgX1 positive allosteric modulation, primary screen | Q96LB2 | MrgX1-HEK293, Fluo-4 calcium flux, FDSS; hits give high values | B-score at 10 µM | 0.63% of 310,000 active | AID 588675;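 active = plate-corrected calcium response at least 3 library SD above typical, normal starting fluorescence, not activating the receptor alone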;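 also: compound read alongside a low EC10 to EC30 dose of BAM8-22 agonist; peak minus trough fluorescence over baseline measured at the second addition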
MrgX1 antagonist: blocks BAM8-22 activation of human MrgX1 receptor; Q96LB2; MRGX1-HEK293 calcium flux, Fluo-4, BAM8-22 antagonism; hits give low values; B-score at 10 µM; 1.3% of 310,000 active; AID 588676;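 active = calcium-response B-score plate-corrected more than 3 library SD below zero, starting fluorescence within 5 deviations, no agonist response on first addition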;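 also: peak minus trough fluorescence over baseline after final BAM8-22 challenge near maximal dose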
RGS4 block: inhibitors of human RGS4 | P49798 | HEK293 M3R/RGS4 inducible, Fluo-4 calcium flux; hits give high values; triggered by carbachol at its EC20 | B-score at 10 µM | 0.45% of 310,000 active | AID 463165;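 active = B-score, a plate-corrected calcium signal, over three deviations above library mean, with baseline fluorescence within five deviations of library mean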;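 also: RGS4 expression induced by doxycycline in cells with stable M3 receptor; B-score is computed from the integrated fluorescence ratio over baseline after carbachol; higher B-score means a larger calcium signal and so more RGS4 inhibition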
Target sequence (P49798 whole entry, looked up): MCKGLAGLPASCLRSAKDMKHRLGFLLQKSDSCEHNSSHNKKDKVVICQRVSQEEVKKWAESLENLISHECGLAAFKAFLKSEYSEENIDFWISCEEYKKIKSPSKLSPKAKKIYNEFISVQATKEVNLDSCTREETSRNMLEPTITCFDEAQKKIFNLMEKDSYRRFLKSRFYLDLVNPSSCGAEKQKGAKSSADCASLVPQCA
MrgX1 agonist: activates human MrgX1 receptor signaling | MrgX1-HEK293 cells, Fluo-4 calcium fluorescence, agonist mode; hits give high values | B-score at 10 µM | 0.44% of 310,000 active;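 active = calcium response B-score plate-corrected fluorescence ratio at least 3 library SD, with starting fluorescence B-score inside 5 SD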
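Assay system: MrgX1-expressing HEK293 cells / Amount: fifteen thousand cells per well / Doses: test compound in the initial addition of three / Timing: cells plated overnight, dye loaded 0.5 h 37 °C, 0.5 h room temperature / Technique: kinetic calcium dye fluorescence, Fluo-4 NW / Control set: positive and negative controls per plate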
RGS4 activ val: confirmation of RGS4 activators. shares compounds with RGS4 pot. HEK293 M3R/RGS4 inducible, carbachol calcium flux Fluo4. inhibition, % at 10 µM. 89% of 1,100 active. AID 602282;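 active = inhibition above 3 SD of the buffer control wells, cut at about 41% in these data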;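 also: signal is the integrated peak-minus-minimum Fluo4 fluorescence over baseline ratio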
M3R Ca counter: activity in cells without induced RGS4 expression; inhibition, % at 10 µM; shares compounds with RGS4 pot; 82% of 1,100 active; HEK293 M3R non-induced RGS4, Fluo4 calcium flux; after carbachol challenge at its EC90;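 active = inhibition exceeding 3 SD of buffer-only control wells, cut at about 26% in these data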;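 also: percent drop in integrated peak-minus-baseline over baseline Fluo4 ratio after carbachol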
Of the large screens only hits and unclear results are named; the others gave an inactive call (follow-up assays come after a bar, where shown).

CSc1nc(NCCCO)c2c3c(sc2n1)CN(C)CC3	RGS4 pot -7.8 | RGS4 activ val inactive | M3R Ca counter inactive
O=C(NCc1ccccc1)c1ccc(C2SCC(=O)N2Cc2ccccc2)cc1 (stereo not given)	RGS4 pot -7.9 | RGS4 activ val 88 | M3R Ca counter 55
CC[N+](C)(C)CC/C=C1/c2ccccc2Sc2ccc(Cl)cc21	RGS4 pot -12 | RGS4 activ val 94 | M3R Ca counter 93
COc1ccc(CN(C)C(=O)c2cc(-c3ccc(OC)c(OC)c3)nc3ccccc23)c(OC)c1	RGS4 pot -9 | RGS4 activ val 69 | M3R Ca counter 84
CC(C)(C)N(Cc1ccccc1)C(=O)c1cc2ccccc2o1	RGS4 pot -7.6 | RGS4 activ val 91 | M3R Ca counter 93
COc1cccc(-c2nc3c(c(SCC(=O)N4CCOCC4)n2)Cc2c(CO)cnc(C)c2O3)c1	RGS4 pot -8.1 | RGS4 activ val 40 | M3R Ca counter 84
CCOC(=O)CSc1nnc(CNc2ccc(Cl)cc2)n1-c1ccccc1	none
Cc1ccc(Cl)cc1N1CCN(C(=S)NCCc2ccccc2)CC1	RGS4 pot -12 | RGS4 activ val 94 | M3R Ca counter 67
Cc1cc2c(cc1C)NC(c1c(C)n(C)n(-c3ccccc3)c1=O)C1=C(CC(C)(C)CC1=O)N2 (stereo not given)	RGS4 pot -11 | RGS4 activ val 71 | M3R Ca counter 62
CC1CCC(C(C)C)C(OC(=O)C[n+]2cc(-c3ccc(Cl)cc3)n3c2CCCCC3)C1 (stereo not given)	RGS4 pot -11.4 | RGS4 activ val 93.5 | M3R Ca counter 94.3
Cc1ccccc1C(=O)N1CCC(C(=O)NCCc2ccc(S(N)(=O)=O)cc2)CC1	none
C/C(N)=C(/C#N)C(=O)COC(=O)c1cc2c(s1)CCCC2	none
Cc1nc2c(o1)CCc1ccccc1C2N1CCN(C)CC1 (stereo not given)	RGS4 pot -11 | RGS4 activ val 95 | M3R Ca counter 91
COc1cc(/C=C2/C(=O)N(c3ccc(Br)cc3)N=C2C)cc([N+](=O)[O-])c1O	none
Oc1nc(Nc2cccc(Cl)c2)sc1/C=C1\C=Nc2ccccc21	none
O=C(CN1CCN(C(=O)C2COc3ccccc3O2)CC1)Nc1ccc(F)cc1 (stereo not given)	none
O=C(Nc1ccccc1N1CCN(C(=O)c2ccccc2)CC1)c1ccc(Br)o1	RGS4 pot -7.8 | RGS4 activ val 48 | M3R Ca counter inactive
Cc1cc(SCC(=O)c2ccccc2)n2nc(C)nc2n1	RGS4 pot -9.04 | RGS4 activ val inactive | M3R Ca counter inactive
CN1CCN(C2Cc3cc(Cl)ccc3Sc3cc(F)ccc32)CC1 (stereo not given)	RGS4 pot -8 | RGS4 activ val 93 | M3R Ca counter 95
CCN(CC)CC#CC(O)(c1ccccc1)c1ccccc1	RGS4 pot -12.6 | RGS4 activ val 93.5 | M3R Ca counter 91.8
C/C(=N\NC(=O)c1nnn(-c2nonc2N)c1-c1ccccc1)c1ccco1	none
CCc1nc2ccccc2c(C(=O)OCC(=O)Nc2cccc(S(=O)(=O)NC3=NCCCCC3)c2)c1C	RGS4 pot -7.7 | RGS4 activ val 64 | M3R Ca counter inactive
CC(C)CCn1c(O)c(N=NC(=O)Cn2ccc(C(F)(F)F)n2)c2ccccc21	RGS4 pot -15.4 | RGS4 activ val 44.5 | M3R Ca counter 83.8
CC(C)CNCC(=O)N1c2ccccc2Sc2ccccc21	RGS4 pot -8 | RGS4 activ val 86 | M3R Ca counter 50
O=C(NCCO)Nc1ccc2nsnc2c1	none
Cc1nc2c(C)cccn2c1/C(O)=C1\C(=O)C(=O)N(CCN(C)C)C1c1ccncc1 (stereo not given)	none
CCCc1nc(SCc2ccc(OCC)cc2)n[nH]1	none
CCC1CCc2sc(C(=O)N(C)CC(=O)Nc3ccc(N4CCOCC4)cc3)cc2C1 (stereo not given)	none
COc1cccc(NC(=O)CN2C(=O)CSc3ccc(S(=O)(=O)N4CCCCC4)cc32)c1	none

Screens: PubChem BioAssay, Johns Hopkins Ion Channel Center
